Assay results published in ChEMBL document CHEMBL1130095, “Synthesis of analogs of 2-methoxyestradiol with enhanced inhibitory effects on tubulin polymerization and cancer cell growth” (J Med Chem, 1997).

biological target: Estrogen receptor (Rattus norvegicus) (UniProt P06211+Q62986); experiment: Relative binding affinity for estrogen receptor using a tritium labeled estrogen as the tracer and immature rat uterine cytosol; type: protein assay; settings: Uterus
How it was run: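 Competitive radiometric binding with a tritiated estrogen tracer and immature rat uterine cytosol as receptor source, incubated at 0 °C for 18 or 20 h. […] Coefficient of variation between replicate experiments is typically below 30%.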

Compound | relative binding affinity (RBA)
CCOc1cc2c(cc1O)/C(=N\OC)C[C@@H]1[C@@H]2CC[C@]2(C)[C@@H](O)CC[C@@H]12 | < 0.001
C[C@]12CC[C@@H]3c4cc(OCC(F)(F)F)c(O)cc4/C(=N\O)C[C@H]3[C@@H]1CC[C@@H]2O | 0.007

tested on: HCT-116; experiment: In vitro cytotoxicity value is the concentration of the compound corresponding to 50% growth inhibition against HCT116 (colon) cell line.; type: functional; settings: Homo sapiens

Compound | GI50
C[C@]12CC[C@@H]3c4cc(OCC(F)(F)F)c(O)cc4C(=O)C[C@H]3[C@@H]1CC[C@@H]2O | 3700 nM

tested on: MDA-MB-435; experiment: In vitro cytotoxicity value is the concentration corresponding to 50% growth inhibition against MDA-MB-435 (breast) cell line.; type: functional; settings: Homo sapiens

Compound | GI50
C[C@]12CC[C@@H]3c4cc(OCC(F)(F)F)c(O)cc4C(=O)C[C@H]3[C@@H]1CC[C@@H]2O | 27000 nM

tested on: HOP-62; experiment: In vitro cytotoxicity value corresponding to 50% growth inhibition against HOP-62(non small cell lung) cell line.; type: functional; settings: Homo sapiens

Compound | GI50
CCOc1cc2c(cc1O)/C(=N\OC)C[C@@H]1[C@@H]2CC[C@]2(C)[C@@H](O)CC[C@@H]12 | 110 nM
C[C@]12CC[C@@H]3c4cc(OCC(F)(F)F)c(O)cc4/C(=N\O)C[C@H]3[C@@H]1CC[C@@H]2O | 17 nM

tested on: HOP-62; experiment: In vitro cytotoxicity value is the concentration corresponding to 50% growth inhibition against HOP-62(non small cell lung) cell line.; type: functional; settings: Homo sapiens

Compound | GI50
C[C@]12CC[C@@H]3c4cc(OCC(F)(F)F)c(O)cc4C(=O)C[C@H]3[C@@H]1CC[C@@H]2O | 8700 nM

tested on: SN12C; experiment: In vitro cytotoxicity value is the concentration corresponding to 50% growth inhibition against SN12C (renal) cell line.; type: functional; settings: Homo sapiens

Compound | GI50
C[C@]12CC[C@@H]3c4cc(OCC(F)(F)F)c(O)cc4C(=O)C[C@H]3[C@@H]1CC[C@@H]2O | 24000 nM

tested on: OVCAR-3; experiment: In vitro cytotoxicity value is the concentration corresponding to 50% growth inhibition against OVCAR-3 (ovarian) cell line.; type: functional; settings: Homo sapiens

Compound | GI50
C[C@]12CC[C@@H]3c4cc(OCC(F)(F)F)c(O)cc4C(=O)C[C@H]3[C@@H]1CC[C@@H]2O | 3500 nM

tested on: Panel (Carcinoma cell lines); experiment: Mean graph midpoint for growth inhibition of all human cancer cell lines; type: functional; settings: not given

GI50 | Compound
9800 nM | C[C@]12CC[C@@H]3c4cc(OCC(F)(F)F)c(O)cc4C(=O)C[C@H]3[C@@H]1CC[C@@H]2O
270 nM | CCOc1cc2c(cc1O)/C(=N\OC)C[C@@H]1[C@@H]2CC[C@]2(C)[C@@H](O)CC[C@@H]12

Compound | GI50
C[C@]12CC[C@@H]3c4cc(OCC(F)(F)F)c(O)cc4/C(=N\O)C[C@H]3[C@@H]1CC[C@@H]2O | 66 nM

tested on: SF-539; experiment: The In vitro cytotoxicity corresponding to 50% growth inhibition against […] (central nervous system) cell line.; type: functional; settings: Homo sapiens

Compound | GI50
C[C@]12CC[C@@H]3c4cc(OCC(F)(F)F)c(O)cc4/C(=N\O)C[C@H]3[C@@H]1CC[C@@H]2O | 21 nM

tested on: UACC-62; experiment: In vitro cytotoxicity value is the concentration corresponding to 50% growth inhibition against UACC-62(melanoma) cell line.; type: functional; settings: Homo sapiens

Compound | GI50
C[C@]12CC[C@@H]3c4cc(OCC(F)(F)F)c(O)cc4C(=O)C[C@H]3[C@@H]1CC[C@@H]2O | 3300 nM

biological target: Tubulin (Bos taurus, UniProt Q6B856+Q862L2+Q862F3); experiment: The compound was evaluated for inhibition of tubulin polymerization, which is purified from bovine brain; type: functional; settings: not given
How it was run: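 Electrophoretically homogeneous bovine brain tubulin at 1.2 mg/mL (12 µM), preincubated at 26 °C with varying compound concentrations, then chilled on ice before GTP was added. Assembly was followed at 26 °C by turbidity at 350 nm, and the extent was read at 20 min. IC50 was derived graphically from at least two independent assays.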

IC50 | Compound
24000 nM | C[C@]12CC[C@@H]3c4cc(OCC(F)(F)F)c(O)cc4C(=O)C[C@H]3[C@@H]1CC[C@@H]2O
1400 nM | CCOc1cc2c(cc1O)/C(=N\OC)C[C@@H]1[C@@H]2CC[C@]2(C)[C@@H](O)CC[C@@H]12

Compound | IC50
C[C@]12CC[C@@H]3c4cc(OCC(F)(F)F)c(O)cc4/C(=N\O)C[C@H]3[C@@H]1CC[C@@H]2O | 2300 nM

tested on: DU-145; experiment: The In vitro cytotoxicity value corresponding to 50% growth inhibition against DU-145 (prostate) cell line.; type: functional; settings: Homo sapiens

Compound | GI50
CCOc1cc2c(cc1O)/C(=N\OC)C[C@@H]1[C@@H]2CC[C@]2(C)[C@@H](O)CC[C@@H]12 | 330 nM
C[C@]12CC[C@@H]3c4cc(OCC(F)(F)F)c(O)cc4/C(=N\O)C[C@H]3[C@@H]1CC[C@@H]2O | 49 nM

tested on: MDA-MB-435; experiment: In vitro cytotoxicity value corresponding to 50% growth inhibition against MDA-MB-435 (breast) cell line.; type: functional; settings: Homo sapiens

Compound | GI50
CCOc1cc2c(cc1O)/C(=N\OC)C[C@@H]1[C@@H]2CC[C@]2(C)[C@@H](O)CC[C@@H]12 | 29 nM
C[C@]12CC[C@@H]3c4cc(OCC(F)(F)F)c(O)cc4/C(=N\O)C[C@H]3[C@@H]1CC[C@@H]2O | 10 nM

tested on: OVCAR-3; experiment: In vitro cytotoxicity value corresponding to 50% growth inhibition against OVCAR-3 (ovarian) cell line.; type: functional; settings: Homo sapiens

Compound | GI50
CCOc1cc2c(cc1O)/C(=N\OC)C[C@@H]1[C@@H]2CC[C@]2(C)[C@@H](O)CC[C@@H]12 | 26 nM
C[C@]12CC[C@@H]3c4cc(OCC(F)(F)F)c(O)cc4/C(=N\O)C[C@H]3[C@@H]1CC[C@@H]2O | 16 nM

tested on: SN12C; experiment: In vitro cytotoxicity value corresponding to 50% growth inhibition against SN12C (renal) cell line.; type: functional; settings: Homo sapiens

Compound | GI50
CCOc1cc2c(cc1O)/C(=N\OC)C[C@@H]1[C@@H]2CC[C@]2(C)[C@@H](O)CC[C@@H]12 | 390 nM
C[C@]12CC[C@@H]3c4cc(OCC(F)(F)F)c(O)cc4/C(=N\O)C[C@H]3[C@@H]1CC[C@@H]2O | 45 nM

tested on: DU-145; experiment: In vitro cytotoxicity value is the concentration corresponding to 50% growth inhibition against DU-145 (prostate) cell line.; type: functional; settings: Homo sapiens

Compound | GI50
C[C@]12CC[C@@H]3c4cc(OCC(F)(F)F)c(O)cc4C(=O)C[C@H]3[C@@H]1CC[C@@H]2O | 15000 nM

tested on: UACC-62; experiment: In vitro cytotoxicity value corresponding to 50% growth inhibition against UACC-62(melanoma) cell line.; type: functional; settings: Homo sapiens

Compound | GI50
CCOc1cc2c(cc1O)/C(=N\OC)C[C@@H]1[C@@H]2CC[C@]2(C)[C@@H](O)CC[C@@H]12 | 52 nM
C[C@]12CC[C@@H]3c4cc(OCC(F)(F)F)c(O)cc4/C(=N\O)C[C@H]3[C@@H]1CC[C@@H]2O | 15 nM

tested on: HCT-116; experiment: In vitro cytotoxicity value corresponding to 50% growth inhibition against HCT116 (colon) cell line.; type: functional; settings: Homo sapiens

Compound | GI50
CCOc1cc2c(cc1O)/C(=N\OC)C[C@@H]1[C@@H]2CC[C@]2(C)[C@@H](O)CC[C@@H]12 | 49 nM
C[C@]12CC[C@@H]3c4cc(OCC(F)(F)F)c(O)cc4/C(=N\O)C[C@H]3[C@@H]1CC[C@@H]2O | 31 nM

tested on: SF-539; experiment: In vitro cytotoxicity value is the concentration corresponding to 50% growth inhibition against […] (central nervous system) cell line.; type: functional; settings: Homo sapiens

Compound | GI50
C[C@]12CC[C@@H]3c4cc(OCC(F)(F)F)c(O)cc4C(=O)C[C@H]3[C@@H]1CC[C@@H]2O | 5100 nM

biological target: Tubulin (Bos taurus) (UniProt Q6B856+Q862L2+Q862F3); experiment: The compound was evaluated for inhibition of colchicine binding to tubulin.; type: protein assay; settings: concentration not given here
How it was run: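 Mixtures held 1.0 µM bovine brain tubulin (0.1 mg/mL), 5.0 µM [³H]colchicine and 50 µM inhibitor, incubated 10 min at 37 °C. Bound-colchicine inhibition is given as percent, from triplicate samples in each experiment.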

inhibition | Compound
1.7% | C[C@]12CC[C@@H]3c4cc(OCC(F)(F)F)c(O)cc4C(=O)C[C@H]3[C@@H]1CC[C@@H]2O
34% | CCOc1cc2c(cc1O)/C(=N\OC)C[C@@H]1[C@@H]2CC[C@]2(C)[C@@H](O)CC[C@@H]12

Compound | inhibition
C[C@]12CC[C@@H]3c4cc(OCC(F)(F)F)c(O)cc4/C(=N\O)C[C@H]3[C@@H]1CC[C@@H]2O | 28%
